Env fusion inh = blocks HIV Env-driven cell-cell fusion; inhibition, % at 12.3 µM; HeLa-JRFL Env/CEM21 cell fusion, luciferase; AID 651610; hit rate 1.1% among 360,000;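 active = mean replicate inhibition score of at least 50 and every replicate individually at or above 50; inconclusive = only one of the two criteria met; inactive = mean below 50 and not all replicates reaching 50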;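 note: 0% = plate neutral controls and 100% = maraviroc near 300 nM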
Rtt109 HAT inh = blocks Candida albicans Rtt109/Vps75 acetyltransferase activity; Q5AAJ8; inhibition, % at 34.9 µM; hit rate 0.16% among 330,000; AID 540336; purified Rtt109/Vps75, ThioGlo CoA-SH fluorescence, 4 h;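 active = inhibition of at least 50% in every replicate; inconclusive = best replicate reaches 50% inhibition but some replicates fall short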
Target sequence (Q5AAJ8 whole entry, looked up): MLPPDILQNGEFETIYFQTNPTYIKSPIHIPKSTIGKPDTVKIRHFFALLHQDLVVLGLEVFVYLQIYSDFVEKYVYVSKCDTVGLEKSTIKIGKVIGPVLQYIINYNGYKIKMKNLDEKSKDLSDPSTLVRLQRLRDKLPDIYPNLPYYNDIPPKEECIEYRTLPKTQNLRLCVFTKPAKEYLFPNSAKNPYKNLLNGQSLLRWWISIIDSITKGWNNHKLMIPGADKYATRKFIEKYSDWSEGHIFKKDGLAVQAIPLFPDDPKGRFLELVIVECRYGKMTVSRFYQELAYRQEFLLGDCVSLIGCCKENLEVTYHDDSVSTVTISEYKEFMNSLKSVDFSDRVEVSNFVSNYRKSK
PAX8 inh HTS = inhibitors of PAX8 transcriptional activity in RMG-I cells. RMG-I TPO-luciferase reporter, SteadyGlo, 24 h. AID 652154. hit rate 1.2% among 360,000. inhibition, % at 12.6 µM;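 active = mean replicate inhibition at least 60% with every replicate also reaching 60%; inconclusive = only one of the two criteria is met; inactive = mean below 60% and not all replicates reaching 60%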;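 note: luciferase light reporting Pax8 driven TPO promoter activity; plate controls were median of neutral control wells for no effect and mitoxantrone controls for full effect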
PfHsp90 yeast 2 = inhibits growth of yeast expressing Plasmodium falciparum Hsp90 | hit rate 0.32% among 310,000 | inhibition, % at 9.4 µM | AID 504621 | S. cerevisiae expressing PfHsp90, BacTiter-Glo ATP, 48 h; yeast lacking PDR1 and PDR3 efflux regulators;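 active = every replicate shows inhibition above about 80%, whatever the replicate mean, limit read from the data; inconclusive = mean inhibition reaches the set limit but some replicate falls short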;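 note: 0% = DMSO neutral controls and 100% = 20 µM radicicol positive controls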
N-glyco inh = blocks N-linked glycosylation in D54 reporter cells; D54 ERlucT glycosylation luciferase reporter, 24 h; percent of 100 nM tunicamycin response; reporter increase, % at 12.5 µM; hit rate 0.23% among 360,000; AID 588692;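 active = mean luciferase reporter signal, scaled so untreated is 0 and the glycosylation-blocking control 100, at or above a set limit in every replicate; inconclusive = mean reaches the limit but not every replicate does; inactive = mean below the limit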;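 note: luciferase carries N-glycosylation sites so blocking glycosylation raises the light; 0% = median of neutral control wells and 100% = median of 100 nM tunicamycin wells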
Arr AP2 block = inhibitors of human beta-arrestin and AP2 interaction; FITC-arrestin peptide / GST-AP2 beads, flow cytometry; AP2 beta2 appendage carries R879A mutation; inhibition, % at 10 µM; hit rate 0.31% among 340,000;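 active = inhibition above a set limit, near 3 SD of compounds lacking own fluorescence, cut at about 54% in these data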;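 note: plate controls were DMSO wells for no effect and 5 µM unlabelled arrestin peptide for full effect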
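System: GST-AP2 R879A glutathione beads | Also added: FITC-arrestin peptide, 50 nM | Times: 12 min plus 1 h, RT | Signal: Bead flow cytometry, FITC channel | Buffer or medium: PBS with 0.05% Tween 20 and 0.1% BSA | Read-out basis: Percent drop in bead-associated FITC signal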
The depositor's hits bear a star; [ ] = remark or other dose. Compounds with a hit are over-represented: about 2.3% of the library has one in this group of screens.

`COc1cc(/C=C/[N+](=O)[O-])ccc1OC(=O)c1cc2ccccc2oc1=O` gave Env fusion inh 16, Rtt109 HAT inh 10, PAX8 inh HTS -20, PfHsp90 yeast 2 106*, N-glyco inh 20 and Arr AP2 block 31.
CC(C)NC(=O)Nc1ccc2c(c1)C(=O)N([C@@H](C)CO)C[C@@H](C)[C@@H](CN(C)C(=O)CCC(F)(F)F)OCCCC[C@@H](C)O2 was read as Env fusion inh 86*[16.7 µM] and PAX8 inh HTS 10.
For Cc1ccc(S(=O)(=O)N2CCC(=O)N(CCOCc3ccc(Cl)cc3)CC2)cc1 the results were Env fusion inh 56*, Rtt109 HAT inh 4, PAX8 inh HTS -1, PfHsp90 yeast 2 -1, N-glyco inh -1 and Arr AP2 block 6.
For COCC(=O)Nc1ccc2c(c1)OC[C@H](C)N(C(=O)c1ccncc1)C[C@@H](C)[C@H](OC)CN(C)C2=O the results were Env fusion inh 2[16.7 µM].
For COc1ccccc1NC(=O)C(C)NC(c1ccccc1)c1ccccc1 (stereo not drawn) the results were Env fusion inh 59*, Rtt109 HAT inh -4, PAX8 inh HTS -45, PfHsp90 yeast 2 -24, N-glyco inh -1 and Arr AP2 block 9.
For COc1ccc(CCNc2ccc(N3C(=O)CC(C)C3=O)cc2[N+](=O)[O-])cc1OC (stereo not drawn) the results were Env fusion inh 68*, Rtt109 HAT inh 38, PAX8 inh HTS 16, PfHsp90 yeast 2 -10, N-glyco inh 1 and Arr AP2 block 29.
`Nc1nonc1C(=O)NCCNCc1cc(Br)ccc1OCc1ccccc1F` gave Env fusion inh 78*, Rtt109 HAT inh 3, N-glyco inh -3 and Arr AP2 block 20.
CN(C)CCCN=c1cc(-c2ccccc2)oc2ccc(Cl)cc12 was read as Env fusion inh -54, Rtt109 HAT inh 5, PAX8 inh HTS -110, PfHsp90 yeast 2 4, N-glyco inh 10 and Arr AP2 block 52.
Screening C[C@@H]1CCCCO[C@H](CN(C)C(=O)CCC(F)(F)F)[C@H](C)CN([C@@H](C)CO)C(=O)c2cc(NC(=O)Nc3ccc4c(c3)OCO4)ccc2O1 returned Env fusion inh 26[16.7 µM] and PAX8 inh HTS 68*.
COc1cccc(C(=O)Nc2ccc3c(c2)C(=O)N(C)[C@@H]2CC[C@@H](CC(=O)NCCCN4CCOCC4)O[C@H]2CO3)c1 was read as Env fusion inh -15[16.7 µM] and PAX8 inh HTS -27.
`O=C(CCN1CCCCC1)N[C@@H]1CC[C@H](CCNC(=O)c2cc(Cl)cc(Cl)c2)O[C@H]1CO` gave Env fusion inh -25[16.7 µM] and PAX8 inh HTS -8.
`Cc1ccc(S(=O)(=O)Nc2ccc3c(c2)C(=O)N([C@H](C)CO)C[C@H](C)[C@@H](CN(C)Cc2ccc(C(=O)O)cc2)OCCCC[C@H](C)O3)cc1` gave Env fusion inh 9[16.7 µM] and PAX8 inh HTS 7.
Screening COCc1cc(N2CCOCC2)nc(SCc2ccc(Cl)cc2)n1 returned Env fusion inh 13, Rtt109 HAT inh 1, PAX8 inh HTS 1, PfHsp90 yeast 2 12, N-glyco inh -1 and Arr AP2 block 2.
Screening CCS(=O)(=O)N1CCCCN2[C@@H](CO)[C@@H](c3ccc(C#Cc4ccccc4OC)cc3)[C@@H]2C1 returned PAX8 inh HTS -2.
C[C@H]1CCCCO[C@@H](CN(C)CC2CCCCC2)[C@@H](C)CN([C@@H](C)CO)C(=O)c2cc(NS(=O)(=O)c3ccccc3)ccc2O1 was read as Env fusion inh -48[16.7 µM] and PAX8 inh HTS 25.
`O=C(C[C@H]1C[C@H]2c3cc(NC(=O)NC4CCCC4)ccc3O[C@H]2[C@@H](CO)O1)NCc1cccnc1` gave PAX8 inh HTS -8.
Screening O=C(c1cc(-c2ccc(Cl)cc2)on1)N1CCOCC1 returned Env fusion inh -98, Rtt109 HAT inh -9, N-glyco inh -16 and Arr AP2 block 7.
C[C@@H]1CN([C@@H](C)CO)C(=O)c2cc(NC(=O)Nc3ccc4c(c3)OCO4)ccc2O[C@@H]1CN(C)C(=O)Nc1ccccc1 was read as Env fusion inh -4[16.7 µM] and PAX8 inh HTS -6.
CN(c1cccc(Cl)c1)S(=O)(=O)c1cccc(C(=O)Nc2nc3ccccc3[nH]2)c1 was read as Env fusion inh 43, Rtt109 HAT inh -5, PAX8 inh HTS 71*, PfHsp90 yeast 2 16, N-glyco inh -5 and Arr AP2 block -6.
C[C@H]1CN([C@@H](C)CO)C(=O)c2cc(N(C)C)ccc2O[C@@H]1CN(C)C(=O)NC1CCCCC1 was read as Env fusion inh 40[16.7 µM] and PAX8 inh HTS -9.
COc1ccccc1N1CCN(Cc2cc(Br)c(O)c3ncccc23)CC1 was read as Env fusion inh -6, Rtt109 HAT inh 4, PAX8 inh HTS 100*, PfHsp90 yeast 2 -70, N-glyco inh -2 and Arr AP2 block 4.
O=C(CC(F)(F)F)N1C[C@@H]2[C@H](c3ccccc31)[C@H](CO)N2C(=O)C1CCCC1 was read as PAX8 inh HTS 2.
Screening CS(=O)(=O)c1ccc(Sc2nc3ccccc3s2)c([N+](=O)[O-])c1 returned Rtt109 HAT inh 4, PfHsp90 yeast 2 1, N-glyco inh 40* and Arr AP2 block 8.
Screening COc1ccc(-c2ccc(C(=O)C3CC3)cc2)cc1 returned Env fusion inh -68, Rtt109 HAT inh 2, PAX8 inh HTS -138, PfHsp90 yeast 2 6, N-glyco inh -12 and Arr AP2 block 24.
For O=C(NCCc1ccccc1F)c1ccc2c(c1)OCCO2 the results were Env fusion inh 76*, Rtt109 HAT inh -6, PAX8 inh HTS 110*, PfHsp90 yeast 2 26, N-glyco inh -20 and Arr AP2 block -5.
`CO[C@@H]1CN(C)C(=O)c2ccc(NS(C)(=O)=O)cc2OC[C@@H](C)N(CC2CCCCC2)C[C@@H]1C` gave Env fusion inh -2[16.7 µM].
Screening COc1ccc(S(=O)(=O)Nc2cccc(S(=O)(=O)N3CCCCCC3)c2)cc1 returned Rtt109 HAT inh 7, PAX8 inh HTS -27, PfHsp90 yeast 2 -14, N-glyco inh 1 and Arr AP2 block 0.
CCN1[C@H](C(=O)NCCc2cn(C)cn2)[C@@H](CO)[C@@H]2Cn3c(ccc(-c4ccncc4)c3=O)[C@@H]21 was read as PAX8 inh HTS -5.
Screening CC[n+]1c(C)sc2cc(C)ccc21 returned Env fusion inh 3, Rtt109 HAT inh 85*, PAX8 inh HTS -11, PfHsp90 yeast 2 -13, N-glyco inh 3 and Arr AP2 block -4.
Screening CC(C)(C)c1nnc2sc(SCC(=O)c3ccccc3)nn2c1=O returned Rtt109 HAT inh 4, PfHsp90 yeast 2 -34, N-glyco inh 5 and Arr AP2 block 1.
For COc1ccccc1C#Cc1ccc([C@@H]2[C@@H](C#N)N(C(=O)C3CCCCC3)[C@H]2CO)cc1 the results were Env fusion inh 18[16.7 µM] and PAX8 inh HTS 89*.
